Assay outcomes (PubChem)
DDE Tn7 FP inh: disrupts Tn7 cyclic peptide binding to fibrin D-Dimer-E complex | hit rate 0.13% among 370,000 | AID 720508 | inhibition, % at 8.3 µM | P02675 | FP displacement of FITC-Tn7 peptide from fibrin DD(E); 0% = median of compound wells per plate;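 active means inhibition above the mean of compounds falling within the control limits plus 3 SD of them, cut at about 14% in these data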;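 further: 0% = plate median of compound wells and 100% = 10 µM Aha-Tn7 peptide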
Target sequence (P02675 whole entry, looked up): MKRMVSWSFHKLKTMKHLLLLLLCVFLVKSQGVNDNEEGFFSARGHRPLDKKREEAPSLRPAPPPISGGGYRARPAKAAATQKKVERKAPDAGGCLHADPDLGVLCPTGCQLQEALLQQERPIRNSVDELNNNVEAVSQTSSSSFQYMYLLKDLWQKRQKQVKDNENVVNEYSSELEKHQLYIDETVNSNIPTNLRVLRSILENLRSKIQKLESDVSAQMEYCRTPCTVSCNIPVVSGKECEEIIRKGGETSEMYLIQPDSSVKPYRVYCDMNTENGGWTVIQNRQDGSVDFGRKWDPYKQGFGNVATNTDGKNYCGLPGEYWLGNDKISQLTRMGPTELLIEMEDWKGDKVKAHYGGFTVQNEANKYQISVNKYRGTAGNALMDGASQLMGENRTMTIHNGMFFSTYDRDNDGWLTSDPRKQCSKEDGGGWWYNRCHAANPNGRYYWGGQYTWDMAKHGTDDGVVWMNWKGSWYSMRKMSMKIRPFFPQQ
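system = human fibrin DD(E) protein | quantity = DD(E) 2 µM final | medium = Tris/NaCl/CaCl2 buffer, pH 7.8 | also added = labelled Tn7 tracer, 0.1 µM | compound dosing = single point at 8.3 µM | timing = compound with protein 10 min, then 3 h after probe, room temperature | signal = FP measurement | benchmarks = Aha-Tn7 high control | repeats = one replicate per compound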
SKN-1 block: blocks SKN-1 activity in C. elegans. C. elegans VP596 Pgst-4::GFP/RFP ratio, acrylamide-induced, 24 h. inhibition, % at 21.8 µM. hit rate 0.49% among 360,000. AID 624304;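 active means interference check ratio from 0.5 to 1.5 plus GFP to RFP signal ratio inhibition reaching or exceeding a fixed threshold, cut at about 30% in these data, passing the limit was not always enough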
PolyA inhibitor: blocks polyadenylation in yeast reporter cells | hit rate 0.02% among 300,000 | S. cerevisiae SKY197-pL101 polyadenylation reporter, beta-gal luminescence; efflux-impaired pdr1/pdr3 knockout yeast; score 100 = 6 SD above DMSO | AID 1875 | activity score, % at 12 µM;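 active means lowest replicate activity score at least 50, where 100 means six control SD above control mean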;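 further: yeast exposed to compound for 9 h at 30 °C; higher score means more reporter readthrough which indicates perturbed polyadenylation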
DAGLB inh: blocks human DAGLB lipase activity. Q8NCG7. HEK293T DAGLB membrane lysate, EnzChek fluorogenic substrate. inhibition, % at 5.17 µM. hit rate 0.059% among 340,000. AID 504411; in the data active means inhibition above about 34%;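 further: 0% = enzyme with vehicle and 100% = wells lacking enzyme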
MT1-MMP act inh: MT1-MMP (human) activation inhibition; AID 651647; GFP/RFP ratio change, % at 20 µM; P50281; hit rate 0.061% among 360,000; HT1080 RFP-PRO-GFP cells, GFP/RFP ratio fluorescence, overnight; percent of plate control window, DMSO zero;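 active means GFP/RFP ratio change of at least 30% with cell ATP level not reduced by more than half and red fluorescence within 50% of control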
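Test system: HT1080 RFP-PRO-GFP cells; Benchmarks: DMSO and RFP-L50D-GFP cell wells; Timing: cells overnight before dosing, compound overnight, 37 °C, 5% CO2; Compound: one 20 µM compound dose with 1% DMSO; Read-out: GFP/RFP fluorescence ratio.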
DDE Tn6 FP inh: disrupts Tn6 cyclic peptide binding to fibrin D-Dimer-E complex. Fibrin DD(E) TRITC-Tn6 fluorescence polarization displacement. inhibition, % at 8.3 µM. hit rate 0.21% among 370,000;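 active means inhibition above a per-campaign cutoff: mean of compounds within control limits plus 3 SD, cut at about 15% in these data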;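 further: 0% = median of all compound wells on the plate and 100% = blocking peptide control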
An asterisk follows results filed as active; ? = inconclusive; · = no result given. An excerpt weighted towards active compounds, which were near 0.9% of everything screened.

SMILES | DDE Tn7 FP inh | SKN-1 block | PolyA inhibitor | DAGLB inh | MT1-MMP act inh | DDE Tn6 FP inh
CC(C)C[C@H](NC1(C(=O)NC2CCCCC2)CCOCC1)C(=O)NCC(c1ccccc1)c1ccccc1 | -3.0 | · | · | · | · | 2.5
Cc1cnc(C(=O)N(CCCn2ccnc2)C2C(=O)Nc3ccccc3N=C2c2ccccc2)cn1 (centres undefined) | 6.4 | 37.1* | · | · | 3.7 | 6.6
Nc1ccc2cc3ccc(N)cc3nc2c1 | 4.3 | · | · | · | · | 1.7
CCCCCOc1ccccc1C(=O)NCCCC(=O)O | 1.4 | -8.3 | -1.2 | 0.9 | 0.8 | -1.1
COc1cccc(CNCCO)c1OCc1ccc(Cl)cc1 | 0.8 | -2.4 | 0.5 | -2.4 | -1.5 | -4.2
CCOc1ccc(-n2c(SCC(=O)Nc3ccccc3-c3ccccc3)nnc2-c2ccccc2)cc1 | 2.4 | · | · | · | · | 0.2
CCC(C)N(c1nc(C)nc2c1nnn2Cc1ccccc1)C(C)CC (centres undefined) | -7.2 | · | · | · | · | -4.1
CCN1C(c2ccccc2)=C(c2ccccc2)S/C1=C\C=C1/SC(=S)N(C)C1=O | 4.9 | 49.6* | ? | 13.9 | 31.1 | 4.5
COc1cc(/C=C2/SC(=S)N(Cc3ccccc3)C2=O)cc(Cl)c1O | 5.5 | 35.7* | -1.8 | -12.4 | 9.5 | 5.3
CC(C)CNC(=O)NC(=O)COc1c(F)c(F)cc(F)c1F | 8.4 | 3.8 | -10.1 | -1.0 | 4.7 | 1.4
CCCCCCn1c(N2CCN(c3cccc(Cl)c3)CC2)nc2c1c(=O)[nH]c(=O)n2C | -6.2 | 37.8* | 6.7 | 0.0 | 4.1 | -1.1
COc1cccc(-c2noc(-c3cccs3)n2)c1 | -2.5 | 91.3* | -9.1 | -15.5 | -1.2 | -0.2
Cc1ccc(S/C=C\C(=O)c2ccccc2)cc1 | -1.7 | 42.5* | 10.8 | -22.1 | -37.5 | 3.2
Cc1ccc(CSc2nnc(-c3cc(-c4ccc(F)cc4)n[nH]3)n2N)cc1 | 0.4 | · | · | · | · | -0.7
Brc1cccc(-c2nc(-c3ccncc3)no2)c1 | 1.3 | 76.7* | -12.0 | -6.9 | -2.7 | -2.5
COc1cc(C)c(S(=O)(=O)NCc2ccc3c(c2)OCO3)cc1C | 3.3 | 10.3 | -4.6 | 1.6 | 1.6 | -8.3
O=C(Nc1ccc(Cl)cc1Cl)c1ccc(Br)o1 | -2.9 | 35.8* | -3.4 | -7.8 | 1.5 | -5.7
CCOc1cc(CNc2ccc(O)cc2)ccc1OCc1ccc(Cl)cc1Cl | · | 40.8* | 0.7 | -7.3 | 8.2 | ·
Nc1nc(-c2ccc(Oc3ccccc3)cc2)cs1 | 1.3 | 43.7* | -17.9 | 0.0 | 0.6 | -3.6
COc1ccc(/C=C/S(=O)(=O)NCc2ccccc2)c(CNC(=O)OC(C)(C)C)c1 | -5.9 | · | · | · | · | -0.9
CC1(C)Oc2cc(N)c([N+](=O)[O-])cc2O1 | -5.8 | 5.7 | 12.3 | -1.4 | 11.4 | -5.6
COC(=O)c1cnn(-c2ccc(F)cc2F)c1/C=N/NC(=S)Nc1ccccc1 | -10.7 | · | · | · | · | -4.4
c1cncc(C2Nc3ccccc3-c3nc4ccccc4n32)c1 (centres undefined) | -2.1 | 19.1 | -11.3 | -0.2 | -23.3 | 1.2
O=C(Cn1c(C(F)(F)F)nc2ccccc21)c1ccc(F)cc1 | 2.6 | 35.4* | -13.6 | -0.8 | 0.8 | 3.2
CCN1C(=O)/C(=C2/C=Cc3ccccc3N2C)OC1=S | 4.3 | 18.6 | -7.6 | -3.0 | -11.6 | 13.0
SMILES | DDE Tn7 FP inh | SKN-1 block | PolyA inhibitor | DAGLB inh | MT1-MMP act inh | DDE Tn6 FP inh
Cc1onc(-c2ccccc2Cl)c1C(=O)NCCn1c(C)cc2ccccc21 | · | 44.6 | 0.5 | -0.4 | 39.6* | ·
CC(Oc1ccc(Br)cc1)C(=O)O/N=C(\N)c1ccncc1 (centres undefined) | 2.2 | 54.0* | -11.1 | -5.1 | 13.9 | -8.3
Cc1cccn2c(=O)c(C=O)c(N3CCCCCC3)nc12 | · | 37.3* | -8.5 | -1.4 | -6.2 | ·
Cc1ccc2c(c1)C1CS(=O)(=O)N(CC(C)C)CN1C2 (centres undefined) | -4.2 | · | · | · | · | 9.4
C[C@@H]1[C@@H](O)C[C@@]2(C[C@H](O)c3ccccc3O2)O[C@H]1c1ccccc1 | 0.7 | · | · | · | · | 9.6
O=C(NC1CCCCC1)O[C@H]1CC[C@@]23CCCN2C(=O)CCC[C@H]3C1 | 3.3 | · | · | · | · | 1.6
COC(=O)[C@]12C[C@H](CC(=O)N3CCCCC3)C(=O)N(Cc3ccc(Cl)cc3Cl)C1=C[C@H](C(C)(C)C)O[C@@H]2C | 0.1 | · | · | · | · | 0.5
CCOC(=O)c1c(N)sc2c1CCSC2 | -1.6 | 37.1* | -1.2 | 1.1 | -13.1 | -17.1
COC(=O)[C@]12C[C@H](CC(=O)N3CCN(C(=O)c4ccco4)CC3)C(=O)N(CCc3ccc(OC)c(OC)c3)C1=C[C@H](C1CCCC1)O[C@@H]2C | 5.7 | · | · | · | · | -2.4
COc1ccc(OCCN(C)C(=O)c2cccc(S(=O)(=O)N(C)c3ccccc3)c2)cc1 | 2.3 | 36.7* | · | -1.0 | 3.1 | 3.0
COc1ccc(OC)c2cc3ccccc3cc12 | 18.0* | 18.3 | · | -2.1 | -29.3 | -2.3
CCOC(=O)/C(C)=N/NC(=O)c1ccc([N+](=O)[O-])cc1 | -4.0 | 5.4 | 16.2 | -1.6 | 2.0 | 3.7
CCN1C(=O)/C(=C2\C=Cc3cc(C)ccc3N2CC)OC1=S | -0.1 | 35.0* | 6.5 | 5.3 | -1.9 | -0.4
C[C@@H]1C=C[C@](Cc2ccccc2)(C(=O)NCC2CC2)N1C(=O)c1ccccc1 | -3.8 | 35.5* | -13.7 | -1.9 | 1.9 | 0.8
COc1ccc2c(c1)Sc1ccc(Cl)cc1N2 | -5.0 | · | · | · | · | 2.3
COC(=O)c1ccc(C(=O)N=c2sccn2C)cc1 | -3.3 | 18.1 | 0.1 | -0.8 | 0.5 | 9.7
Cc1cc(N(C)C)ccc1N=Nc1ccc(N)cc1 | 5.4 | 96.8* | -2.2 | 31.3 | 13.2 | -3.9
C[C@H]1[C@H](N(Cc2cccs2)Cc2cccs2)CC[C@@]23CCCN2C(=O)CCC[C@@H]13 | 0.5 | · | · | · | · | -1.5
N#CC(=Cc1cccs1)c1nc(-c2ccc(Cl)cc2)cs1 | -7.6 | 61.8* | · | -19.4 | -5.0 | -4.3
CN(Cc1ccccc1)c1oc(-c2ccco2)nc1C#N | 2.0 | 1.3 | -8.0 | -0.3 | -0.5 | 7.5
CCOC(=O)CC1C(=O)NCCN1c1nc2ccc(C)cn2c(=O)c1/C=C1\SC(=S)N(CC(C)C)C1=O (centres undefined) | · | 42.4* | -1.2 | -57.8 | -35.2 | ·
O=C(Nc1ccccc1)c1cnc[nH]1 | 0.6 | 31.1* | 9.4 | -4.2 | -0.3 | 4.0
CN(C)c1ccc(/C=C/c2ccc3ccccc3n2)cc1 | · | 58.3* | 18.3 | -23.9 | -57.5 | ·
CC(C)CCNC(=O)NC(=O)COc1c(F)c(F)cc(F)c1F | 1.7 | 59.6* | 5.4 | -6.5 | 3.4 | -3.3
Cc1ccc(O)c(-c2cc(-c3cccc(F)c3)n[nH]2)c1 | -2.1 | 37.0* | 1.4 | -2.0 | 7.4 | -6.8
COC(=O)c1cnn(-c2ccc(Cl)cc2)c1/C=N/NC(=S)Nc1ccccc1 | 3.3 | · | · | · | · | -2.3
O=C(O)c1ccc(C#Cc2cccc(F)c2)cn1 | -0.1 | · | · | · | · | -2.8
Cc1cc(C)c2nc(C(F)(F)F)nc(N3CCN(C(=O)c4ccco4)CC3)c2c1 | -4.5 | 36.3* | 17.3 | -2.5 | -10.2 | 1.4
